Source: ChEMBL document CHEMBL1128385, “Three-dimensional quantitative structure-activity relationships of somatostatin analogues. 1. Comparative molecular field analysis of growth hormone release-inhibiting potencies” (J Med Chem, 1995)
Where a SMILES comes first, the peptide text is derived from it. Bridges are numbered along the chain shown (N, C = ends). [ ]: non-standard residue; d: D form. Phe(4-Cl) = N[C@@H](Cc1ccc(Cl)cc1)C(=O)O; 2Nal = N[C@@H](Cc1ccc2ccccc2c1)C(=O)O; d2Nal = N[C@H](Cc1ccc2ccccc2c1)C(=O)O; Abu = CC[C@H](N)C(=O)O

Organism: Rattus norvegicus
Assay: In vitro GH release inhibiting potency on anterior pitutaries from adult male rats, relative to somatostatin
Type: functional
Outline: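 Rat anterior pituitary cells (adult males, 200-250 g), trypsin/DNase dispersed, plated 2 × 10^5 cells/well, cultured 96 h at 37 °C in serum-supplemented DMEM. After washing, cells were pulsed 3 h at 37 °C with 1 nM GRF(1-29)NH2 ± graded analogue doses in medium 199/1% BSA, quadruplicate wells. Medium GH was measured by double-antibody RIA. Potency relative to somatostatin (=1.0) came from four-point assay (mean of ≥3 experiments) or IC50 comparison.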

For `CC1NC(=O)[C@@H]2CCCN2C(=O)C(Cc2ccccc2)NC(=O)[C@H]([C@@H](C)O)NC(=O)C(CCCCN)NC(=O)[C@@H](Cc2c[nH]c3ccccc23)NC1=O` (single isomer, unassigned), the GHI was 5.
Molecule `CC[C@@H]1NC(=O)[C@H](CCCCN)NC(=O)[C@@H](Cc2c[nH]c3ccccc23)NC(=O)[C@H](Cc2ccc(O)cc2)NC(=O)[C@@H](NC(=O)[C@H](N)Cc2ccccc2)CSSC[C@@H](C(=O)N[C@@H](Cc2ccc3ccccc3c2)C(N)=O)NC1=O` (H-[dF]CY[dW]K[Abu]C[2Nal]-NH2; disulfide 2-7) has a GHI of 0.03.
Molecule `CC(C)[C@H](NC(=O)[C@H](CCCCN)NC(=O)[C@@H](Cc1c[nH]c2ccccc12)NC(=O)[C@H](Cc1ccc(O)cc1)NC(=O)[C@H](C)NC(=O)[C@H](N)Cc1ccccc1)C(=O)N[C@@H](C)C(=O)N[C@@H](Cc1ccc2ccccc2c1)C(N)=O` (H-[dF]AY[dW]KVA[2Nal]-NH2) has a GHI of 15.
Work on `C[C@@H]1NC(=O)[C@H]([C@@H](C)O)NC(=O)C(CCCCN)NC(=O)[C@@H](Cc2c[nH]c3ccccc23)NC(=O)C(Cc2ccccc2)NC(=O)[C@H]2CCCN2C1=O` (single isomer, unassigned) yielded a GHI of 166.
For `C[C@@H](O)[C@@H]1NC(=O)[C@H](CCCCN)NC(=O)[C@@H](Cc2c[nH]c3ccccc23)NC(=O)[C@H](Cc2ccccc2)NC(=O)[C@H](Cc2ccccc2)NC(=O)CCCCCCNC(=O)[C@H](Cc2ccccc2)NC1=O` (stereo in doubt), the GHI was 1.08.
With `C[C@@H](O)[C@H](NC(=O)[C@H](Cc1ccccc1)NC(=O)[C@@H](NC(=O)[C@H](CCCCN)NC(=O)[C@@H](Cc1c[nH]c2ccccc12)NC(=O)[C@H](Cc1ccc(O)cc1)NC(=O)[C@H](Cc1ccc(Cl)cc1)NC(=O)[C@H](N)Cc1ccccc1)[C@@H](C)O)C(N)=O` (H-[dF][Phe(4-Cl)]Y[dW]KTFT-NH2) the GHI was 3.4.
For `CC(C)[C@H](NC(=O)[C@H](CCCCN)NC(=O)[C@@H](Cc1c[nH]c2ccccc12)NC(=O)[C@H](Cc1ccc(O)cc1)NC(=O)[C@H](Cc1ccc(Cl)cc1)NC(=O)[C@H](N)Cc1ccccc1)C(=O)N[C@@H](Cc1ccccc1)C(=O)N[C@H](C(N)=O)[C@@H](C)O` (H-[dF][Phe(4-Cl)]Y[dW]KVFT-NH2), the GHI was 17.
With `NCCCC[C@@H]1NC(=O)[C@@H](Cc2c[nH]c3ccccc23)NC(=O)[C@H](Cc2ccc(O)cc2)NC(=O)[C@@H](NC(=O)[C@H](N)Cc2ccccc2)CSSC[C@@H](C(=O)N[C@@H](Cc2ccc3ccccc3c2)C(N)=O)NC(=O)[C@H](CO)NC1=O` the GHI was 0.03.
In the case of `CC(C)C1NC(=O)[C@H](CCCCN)NC(=O)[C@@H](Cc2c[nH]c3ccccc23)NC(=O)C(Cc2ccc(O)cc2)NC(=O)CCSSCC(C(=O)N[C@@H](Cc2ccccc2)C(N)=O)NC1=O` (single isomer, unassigned), the GHI is reported as 23.
Molecule `COc1ccc2[nH]cc(C[C@@H]3NC(=O)[C@H](Cc4ccccc4)NC(=O)[C@H](Cc4ccccc4)NC(=O)CCCCCCNC(=O)[C@H](Cc4ccccc4)NC(=O)[C@H]([C@@H](C)O)NC(=O)[C@H](CCCCN)NC3=O)c2c1` (stereo in doubt) has a GHI of 50.
In the case of `CC[C@@H]1NC(=O)C(CCCCN)NC(=O)[C@@H](Cc2c[nH]c3ccccc23)NC(=O)C(Cc2ccccc2)NC(=O)[C@@H]2CCCN2C(=O)C(Cc2ccccc2)NC1=O` (single isomer, unassigned), the GHI is reported as 1.25.
With `C[C@@H](O)[C@@H]1NC(=O)[C@H](CCCCN)NC(=O)[C@H](Cc2c[nH]c3cc(F)ccc23)NC(=O)[C@H](Cc2ccccc2)NC(=O)[C@H](Cc2ccccc2)NC(=O)CCCCCCNC(=O)[C@H](Cc2ccccc2)NC1=O` (stereo in doubt) the GHI was 2.4.
With `C[C@@H](O)[C@@H]1NC(=O)C(CCCCN)NC(=O)[C@@H](Cc2c[nH]c3ccccc23)NC(=O)C(Cc2ccccc2)NC(=O)[C@H](Cc2ccccc2)NC(=O)C(Cc2ccccc2)NC1=O` (single isomer, unassigned) the GHI was 3.71.
`CC(C)[C@@H]1NC(=O)[C@H](CCCN)NC(=O)[C@@H](Cc2c[nH]c3ccccc23)NC(=O)[C@H](Cc2ccc(O)cc2)NC(=O)[C@H](NC(=O)[C@H](N)Cc2ccc3ccccc3c2)CSSC[C@@H](C(=O)N[C@@H](Cc2ccc3ccccc3c2)C(N)=O)NC1=O` showed a GHI of 4.17.
Work on `C[C@@H](O)[C@H](NC(=O)[C@H](Cc1ccccc1)NC(=O)[C@@H](NC(=O)[C@H](CCCCN)NC(=O)[C@@H](Cc1c[nH]c2ccccc12)NC(=O)[C@H](Cc1ccc(O)cc1)NC(=O)[C@H](Cc1ccc(Cl)cc1)NC(=O)[C@H](N)Cc1ccc2ccccc2c1)[C@@H](C)O)C(N)=O` (H-[d2Nal][Phe(4-Cl)]Y[dW]KTFT-NH2) yielded a GHI of 17.
Molecule `C[C@@H](O)[C@@H]1NC(=O)[C@H](CCCCN)NC(=O)[C@@H](Cc2c[nH]c3ccccc23)NC(=O)[C@H](Cc2ccc([N+](=O)[O-])cc2)NC(=O)[C@H](Cc2ccccc2)NC(=O)CCCCCCNC(=O)[C@H](Cc2ccccc2)NC1=O` (stereo in doubt) has a GHI of 3.5.
Work on `C[C@@H](O)[C@@H]1NC(=O)[C@H](CCCCN)NC(=O)[C@@H](Cc2c[nH]c3ccccc23)NC(=O)[C@H](Cc2ccccc2)NC(=O)[C@@H](NC(=O)[C@H](N)Cc2ccccc2)CSSC[C@@H](C(=O)N[C@@H](Cc2ccc3ccccc3c2)C(N)=O)NC1=O` yielded a GHI of 0.22.
`C[C@@H](O)[C@@H]1NC(=O)[C@H](CCCCN)NC(=O)[C@H](Cc2c[nH]c3ccc(F)cc23)NC(=O)[C@H](Cc2ccccc2)NC(=O)[C@H](Cc2ccccc2)NC(=O)CCCCCCNC(=O)[C@H](Cc2ccccc2)NC1=O` (stereo in doubt) was tested, and the GHI was 6.7.
Work on `NCCCCC1NC(=O)[C@@H](Cc2c[nH]c3ccccc23)NC(=O)C(Cc2ccccc2)NC(=O)[C@H](Cc2ccccc2)NC(=O)CCCCCCNC(=O)C(Cc2ccccc2)NC(=O)C2(CCCC2)NC1=O` (single isomer, unassigned) yielded a GHI of 6.7.
Work on `C[C@@H](O)[C@@H]1NC(=O)[C@H](CCCCN)NC(=O)[C@@H](Cc2c[nH]c3ccccc23)NC(=O)[C@H](Cc2ccc(O)cc2)NC(=O)[C@H](Cc2ccccc2)NC(=O)CCCCCCNC(=O)[C@H](Cc2ccccc2)NC1=O` (stereo in doubt) yielded a GHI of 1.04.
`CC1C(=O)N[C@@H](Cc2ccccc2)C(=O)NC(Cc2c[nH]c3ccccc23)C(=O)N[C@@H](CCCCN)C(=O)NC([C@@H](C)O)C(=O)N[C@@H](Cc2ccccc2)C(=O)N1C` (single isomer, unassigned) was tested, and the GHI was 0.29.
For `CC(C)[C@@H]1NC(=O)[C@H](CCCCN)NC(=O)[C@@H](Cc2c[nH]c3ccccc23)NC(=O)[C@H](Cc2ccc(O)cc2)NC(=O)[C@@H](NC(=O)[C@H](N)Cc2ccccc2)CSSC[C@@H](C(=O)N[C@@H](Cc2ccc3ccccc3c2)C(N)=O)NC1=O` (H-[dF]CY[dW]KVC[2Nal]-NH2; disulfide 2-7), the GHI was 0.43.
`CC(C)[C@H](NC(=O)[C@H](CCCCN)NC(=O)[C@@H](Cc1c[nH]c2ccccc12)NC(=O)[C@H](Cc1ccc(O)cc1)NC(=O)[C@H](C)NC(=O)[C@H](N)Cc1ccc2ccccc2c1)C(=O)N[C@@H](C)C(=O)N[C@H](C(N)=O)[C@@H](C)O` (H-[d2Nal]AY[dW]KVAT-NH2) showed a GHI of 435.
For `CC(C)[C@@H]1NC(=O)[C@H](CCCCN)NC(=O)[C@@H](Cc2c[nH]c3ccccc23)NC(=O)[C@H](Cc2ccc(O)cc2)NC(=O)[C@@H](NC(=O)[C@H](N)Cc2ccc3ccccc3c2)CSSC[C@@H](C(=O)N[C@@H](Cc2ccc3ccccc3c2)C(N)=O)NC1=O` (H-[d2Nal]CY[dW]KVC[2Nal]-NH2; disulfide 2-7), the GHI was 11.
`C[C@H](NC(=O)[C@H](N)Cc1ccccc1)C(=O)N[C@@H](Cc1ccccc1)C(=O)N[C@H](Cc1c[nH]c2ccccc12)C(=O)N[C@@H](CCCCN)C(=O)N[C@H](C(=O)N[C@@H](C)C(=O)N[C@H](C(N)=O)[C@@H](C)O)[C@@H](C)O` (H-[dF]AF[dW]KTAT-NH2) gave a GHI of 2500.
Molecule `CC(C)[C@@H]1NC(=O)[C@H](CCCCN)NC(=O)[C@@H](Cc2c[nH]c3ccccc23)NC(=O)[C@H](Cc2c[nH]c3ccccc23)NC(=O)[C@H](NC(=O)[C@H](N)Cc2ccccc2)CSSC[C@@H](C(=O)N[C@@H](Cc2ccc3ccccc3c2)C(N)=O)NC1=O` has a GHI of 0.2.
With `C[C@@H](O)[C@@H]1NC(=O)C(CCCCN)NC(=O)[C@@H](Cc2c[nH]c3ccccc23)NC(=O)C(Cc2ccc(O)cc2)NC(=O)[C@@H]2CCCN2C(=O)C(Cc2ccccc2)NC1=O` (single isomer, unassigned) the GHI was 0.07.
`CC(C)[C@@H]1NC(=O)[C@H](CCCCN)NC(=O)[C@@H](Cc2c[nH]c3ccccc23)NC(=O)[C@H](Cc2ccc(O)cc2)NC(=O)[C@H](NC(=O)[C@H](N)Cc2ccccc2)CSSC[C@@H](C(=O)N[C@@H](Cc2ccc3ccccc3c2)C(=O)O)NC1=O` was tested, and the GHI was 0.06.
In the case of `C[C@@H](O)[C@@H]1NC(=O)[C@H](CCCCN)NC(=O)[C@H](Cc2c[nH]c3ccc(Br)cc23)NC(=O)[C@H](Cc2ccccc2)NC(=O)[C@H](Cc2ccccc2)NC(=O)CCCCCCNC(=O)[C@H](Cc2ccccc2)NC1=O` (stereo in doubt), the GHI is reported as 50.
Work on `C[C@H](NC(=O)[C@H](N)Cc1ccccc1)C(=O)N[C@@H](Cc1ccc(O)cc1)C(=O)N[C@H](Cc1c[nH]c2ccccc12)C(=O)N[C@@H](CCCCN)C(=O)N[C@H](C(=O)N[C@@H](C)C(=O)N[C@@H](Cc1ccc2ccccc2c1)C(N)=O)[C@@H](C)O` yielded a GHI of 16.
In the case of `C[C@@H](O)[C@@H]1NC(=O)[C@H](CCCCN)NC(=O)[C@@H](Cc2c[nH]c3ccccc23)NC(=O)[C@H](Cc2c[nH]c3ccccc23)NC(=O)[C@H](Cc2ccccc2)NC(=O)CCCCCCNC(=O)[C@H](Cc2ccccc2)NC1=O` (stereo in doubt), the GHI is reported as 16.7.
`CN[C@H](C)C(=O)N[C@@H](Cc1ccc(O)cc1)C(=O)N[C@H](Cc1c[nH]c2ccccc12)C(=O)N[C@@H](CCCCN)C(=O)N[C@H](C(=O)N[C@@H](Cc1ccccc1)C(N)=O)C(C)C` showed a GHI of 20000.
Work on `CC(C)[C@H](NC(=O)[C@H](CCCCN)NC(=O)[C@@H](Cc1c[nH]c2ccccc12)NC(=O)[C@H](Cc1ccc(O)cc1)NC(=O)[C@H](C)NC(=O)[C@H](N)Cc1ccc(Cl)cc1)C(=O)N[C@@H](C)C(=O)N[C@H](Cc1ccccc1)C(N)=O` yielded a GHI of 417.
Work on `CC1NC(=O)[C@H]([C@@H](C)O)NC(=O)C(CCCCN)NC(=O)[C@@H](Cc2c[nH]c3ccccc23)NC(=O)C(Cc2ccccc2)NC(=O)[C@@H]2CCCN2C1=O` (single isomer, unassigned; 61) yielded a GHI of 500.
